Source: PubChem BioAssay
Only some compounds are listed: those with a hit (about 1.7% of all), similar ones and a draw of the others.
STEP inh: STEP phosphatase inhibitors, primary screen, biochemical, fluorescence intensity, uHTS | inhibition, % at 20 µM | AID 588621, 2011 | recombinant STEP, OMFP fluorogenic substrate | Tyrosine-protein phosphatase non-receptor type 5 (Homo sapiens), P54829 | hit rate 0.25% among 360,000;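 active means inhibition at 20 µM, scaled per plate between control wells, above about 37%, limit read from the data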;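 further: 0% = DMSO with enzyme and substrate and 100% = substrate only without enzyme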
Target sequence (P54829 whole entry, looked up): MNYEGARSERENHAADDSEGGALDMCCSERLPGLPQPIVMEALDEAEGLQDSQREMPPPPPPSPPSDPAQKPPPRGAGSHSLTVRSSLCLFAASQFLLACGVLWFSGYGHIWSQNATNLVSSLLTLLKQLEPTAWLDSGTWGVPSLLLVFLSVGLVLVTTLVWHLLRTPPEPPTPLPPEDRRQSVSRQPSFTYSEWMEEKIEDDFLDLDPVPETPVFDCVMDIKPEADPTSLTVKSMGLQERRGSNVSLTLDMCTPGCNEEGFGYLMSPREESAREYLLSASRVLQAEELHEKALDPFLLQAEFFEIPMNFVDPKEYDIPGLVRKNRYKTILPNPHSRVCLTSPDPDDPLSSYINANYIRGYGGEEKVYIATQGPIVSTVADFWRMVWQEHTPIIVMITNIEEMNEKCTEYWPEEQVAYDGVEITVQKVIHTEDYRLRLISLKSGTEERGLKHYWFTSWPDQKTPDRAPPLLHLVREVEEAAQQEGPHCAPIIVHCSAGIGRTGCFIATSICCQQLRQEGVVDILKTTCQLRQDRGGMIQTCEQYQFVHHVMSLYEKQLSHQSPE
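Also added – OMFP at 25 µM · Test system – STEP tyrosine phosphatase · Technique – FITC-channel fluorescence of OMFP product · Schedule – 20 min at room temperature, dark · Evaluation – control-normalized % inhibition with plate pattern correction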
LMPTP block: LMPTP phosphatase inhibitors, primary screen, biochemical, fluorescence intensity, uHTS; Low molecular weight phosphotyrosine protein phosphatase (Homo sapiens), P24666; recombinant LMPTP-A, OMFP fluorogenic substrate; inhibition, % at 20 µM; hit rate 0.22% among 360,000; AID 651560, 2012;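 active means compounds that cut the enzyme signal by at least half of the control window in the single-dose screen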;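 further: plate controls were DMSO wells with enzyme plus substrate for no effect and substrate without enzyme for full effect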
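Assay system: LMPTP-A phosphatase enzyme | Input: 0.625 nM enzyme | Also added: Fluorogenic phosphatase substrate OMFP at 400 µM final | Compound dosing: One test concentration per compound, 20 µM, with 3% DMSO overall | Schedule: 50 min enzyme reaction at room temperature, protected from light | Signal: Fluorescence intensity | Benchmarks: no-enzyme and uninhibited controls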
Pemphigus Ab inh: inhibitors of pemphigus antibody binding to DSG3, primary screen, biochemical, bead-based, flow cytometry, scFv-GFP | DSG3-coupled beads, scFv-anti-DSG3-GFP binding; hits give low values | binding (percent of control), % at 10 µM | hit rate 0.48% among 310,000 | AID 588358, 2011;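 active means binding more than 3 SD below its plate's average and above zero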;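 further: hits lower antibody fragment binding to DSG3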
Scp-1 inhibitor: Scp-1 phosphatase inhibitors, primary screen, biochemical, colorimetric, uHTS; Carboxy-terminal domain RNA polymerase II polypeptide A small phosphatase 1 (Homo …; Recombinant Scp1, phosphopeptide, malachite green phosphate absorbance; inhibition, % at 20 µM; AID 493091, 2011; hit rate 0.88% among 340,000;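 active means inhibition above about 50% at 20 µM, limit read from the data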;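 further: plate controls were DMSO wells with enzyme for no effect and wells lacking enzyme for full effect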
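Times: enzyme reaction 45 min at room temperature, colour 5 min, stabilisation 30 min. Material: SCP-1 catalytic fragment, aa 76-261. Medium: Acidic Tris acetate buffer with magnesium and detergent. Signal: colorimetric free-phosphate detection, absorbance 630 nm. Read-out basis: % inhibition of SCP-1 phosphate liberation. Reagent: Phosphorylated 17-residue peptide substrate.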
SUMO1 PPI mod: modulators of SUMO1 protein-protein interactions, primary screen, biochemical, uHTS. Small ubiquitin-related modifier 1 (Homo sapiens), P63165. AID 602429, 2012. SUMO1 binding to a labelled peptide, TR-FRET, 1 h. inhibition, % at 20 µM. hit rate 0.33% among 360,000; in the data active means inhibition above about 37%
Target sequence (P63165 whole entry, looked up): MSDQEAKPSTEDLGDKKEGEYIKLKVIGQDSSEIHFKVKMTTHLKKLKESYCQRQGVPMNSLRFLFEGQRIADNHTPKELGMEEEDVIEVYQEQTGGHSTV
Scp1 confirm: Scp-1 phosphatase inhibitors, retest, confirmation, biochemical, colorimetric, single concentration. AID 540281, 2011. shares compounds with Scp-1 inhibitor. recombinant SCP-1 catalytic domain, phosphate release, malachite green absorbance. inhibition, % at 20 µM. hit rate 61% among 2,500;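 further: plate controls were DMSO with enzyme for no effect and buffer wells lacking enzyme for full effect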
Scp-1 MG ctr: colorimetric readout interference by compounds, confirmation, artefact control for Scp-1 inhibitor project, biochemical, single concentration | shares compounds with Scp-1 inhibitor | Colorimetric interference counterscreen, malachite green absorbance 630 nm | apparent inhibition (interference), % at 20 µM | 2,500 tested, under 10 active;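 further: compounds added after enzyme reaction finished so only phosphate colour detection is probed; plate controls were DMSO wells with completed Scp-1 reaction for no effect and substrate wells lacking enzyme for full effect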
Scp-1 Tm shift: Scp-1 binding by thermal shift, confirmation, orthogonal assay for Scp-1 inhibitor project, biophysical, differential scanning fluorimetry | hit rate 25% among 1,500 | AID 540329, 2011 | shares compounds with Scp-1 inhibitor | thermal shift relative to vanadate control, % at 40 µM | Recombinant SCP1, Sypro Orange thermal shift Tm;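 active means substances whose mean melting-temperature shift, as a percentage of the reference inhibitor's shift, reaches about 5.3%, limit read from the data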;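 further: 0% = Tm of DMSO wells and 100% = Tm with sodium orthovanadate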
* hit, by the source's call; x = not tested or not shown.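 How the source made its calls, unless noted: active means inhibition of at least 30% at 20 µM; inactive means the rest.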

SMILES | STEP inh | LMPTP block | Pemphigus Ab inh | Scp-1 inhibitor | SUMO1 PPI mod | Scp1 confirm | Scp-1 MG ctr | Scp-1 Tm shift
COc1ccc(CCNC(=O)/C=C/c2ccco2)cc1OC | 1.1 | -0.1 | 95.6 | 1.4 | -6.1 | x | x | x
CC(C)c1ccc(OC(=O)c2cccc(S(=O)(=O)N3CCN(C)CC3)c2)cc1 | -1.9 | -2.3 | 105.0 | 95.6* | 3.1 | 86.2* | -8.2 | -27.0
O=C(OCc1cc(=O)n2ccsc2n1)c1ccccc1O | -3.5 | 1.6 | 118.3 | 53.0* | 7.2 | 8.5 | -4.6 | x
CCOC(=O)C1CCCN(C(=O)c2cccc([N+](=O)[O-])c2C)C1 (stereo not given) | 2.6 | 1.0 | 104.5 | -1.3 | -4.8 | x | x | x
Cc1ccc(CN2CC(C(=O)Nc3ncc(C)s3)CC2=O)cc1 (stereo not given) | 1.4 | -1.1 | 96.2 | 50.7* | 0.2 | 2.0 | -9.3 | x
Cc1cc(N2CCN(S(=O)(=O)c3ccc(Cl)cc3)CC2)c2ccccc2n1 | -0.3 | 47.5 | 105.3 | 4.6 | -3.4 | x | x | x
Cc1nc(SCC(=O)NCCc2ccccc2)n[nH]1 | -4.8 | 1.0 | 93.6 | -2.6 | 6.0 | x | x | x
CN(CCCS(=O)(=O)[O-])c1ccc(/C=C/c2ccc3ccccc3[n+]2C)cc1 | 0.6 | 1.1 | 93.6 | 36.3 | -38.6 | x | x | x
Cc1cc(C(=O)OCC(=O)NC2CCCCC2C)c2ccccc2n1 (stereo not given) | 2.4 | -1.2 | 107.7 | 4.3 | -9.3 | x | x | x
Cc1onc(-c2ccccc2Cl)c1C(=O)NCc1ccco1 | 2.8 | 20.6 | 112.0 | 82.8* | 2.7 | -6.8 | -10.9 | x
Cc1ccc(C(=O)OCC(=O)NCc2ccc3c(c2)OCO3)o1 | -1.3 | 2.2 | 95.6 | -5.0 | -0.5 | x | x | x
C[C@H]1CN([C@@H](C)CO)C(=O)Cc2cc(NS(=O)(=O)c3cn(C)cn3)ccc2O[C@@H]1CN(C)C(=O)Nc1ccc(F)cc1 | 8.4 | -1.6 | 101.4 | 73.2* | 2.0 | 37.2* | -15.6 | -14.0
Cc1cc(C(=O)O)ccc1-c1ccc(/C=C2\NC(=O)N(Cc3ccccc3Cl)C2=O)o1 | 2.1 | 2.9 | 104.3 | 64.9* | 18.7 | 74.6* | -0.2 | 9.3*
Cc1cc(=O)n(CCc2ccccc2)c(O)c1C#N | -2.0 | -0.1 | 102.7 | 1.0 | 4.8 | x | x | x
CCN(CC)c1ccc2c(O)cc(=O)oc2c1 | 0.5 | 0.0 | 107.3 | 5.4 | -0.6 | x | x | x
O=C(O)CCCn1c(O)c(C=C2N=c3ccccc3=N2)sc1=S | -0.3 | 1.0 | 98.5 | -7.4 | -23.7 | x | x | x
COc1ccccc1NC(=O)Cn1c(O)c(N=NC(=O)c2ccccc2O)c2ccccc21 | 54.6* | 59.9* | 106.4 | 93.7* | -5.0 | 89.6* | 4.2 | 2.9
COc1ccccc1CNC(=O)c1cnccn1 | -2.3 | 0.4 | 100.1 | 55.9* | 1.6 | 56.9* | -11.2 | -0.2
COc1ccccc1CNC(=O)COC(=O)COc1ccccc1Cc1ccccc1 | 2.8 | 3.2 | 94.8 | -12.4 | 4.8 | x | x | x
S=c1[nH]nc(-c2cc(-c3ccco3)[nH]n2)n1-c1ccccc1Cl | 5.3 | 1.0 | 99.0 | 75.3* | 34.2 | 31.1* | -17.5 | 10.5*
O=C(COc1ccc(Cl)cc1)Nc1cccc(S(=O)(=O)NC2=NCCCCC2)c1 | 2.1 | 1.0 | 98.8 | -9.0 | 2.5 | x | x | x
O=C(N/N=C/c1cc2ccccc2nc1Cl)/C(=C/c1cccs1)NC(=O)c1ccccc1 | 13.7 | -2.5 | x | 98.7* | 9.2 | 34.8* | -7.9 | 3.0
CCCOc1ccc(-c2nnc(-c3cccs3)o2)cc1 | -1.6 | 0.7 | x | 66.6* | 17.9 | -11.7 | -19.2 | x
CC(NC(=O)/C(C#N)=C/c1ccc(OCC(=O)O)cc1)c1ccccc1 (stereo not given) | 3.0 | -1.5 | 118.0 | 98.2* | -7.6 | 39.7* | -2.1 | 0.8
CC(=O)Nc1ccc(NC(=O)C(C)OC(=O)c2ccc3c(c2)OCCO3)cc1 (stereo not given) | -2.0 | -1.8 | 103.5 | -1.7 | -0.2 | x | x | x
SMILES | STEP inh | LMPTP block | Pemphigus Ab inh | Scp-1 inhibitor | SUMO1 PPI mod | Scp1 confirm | Scp-1 MG ctr | Scp-1 Tm shift
Cc1ccc(C)c(C(=O)Nc2cc(C)nn2-c2nc(C)cc(C)n2)c1 | 1.3 | 1.0 | 98.4 | 6.0 | 5.0 | x | x | x
O=C(CCS(=O)(=O)c1ccc(Br)cc1)Nc1ccc(Br)cc1F | 4.5 | -0.1 | 98.5 | 56.1* | 17.2 | 53.8* | -22.4 | -8.4
O=C(O)c1ccc(CNC(=S)Nc2ccccc2)cc1 | -2.5 | 0.4 | 110.6 | 2.5 | 4.2 | x | x | x
CCOc1ccccc1NC(=O)Cn1cnc2c(nnn2-c2cccc(OC)c2)c1=O | 8.5 | 0.2 | 95.7 | 70.8* | 21.5 | 58.0* | -15.6 | -19.2
C[C@@H]1CN([C@H](C)CO)C(=O)CCCn2nncc2CO[C@H]1CN(C)Cc1ccc(C(F)(F)F)cc1 | 1.7 | -3.1 | 101.6 | x | 1.8 | x | x | x
CCN(CC)S(=O)(=O)c1ccc(OC)c(NC(=O)Cc2cccs2)c1 | 2.4 | 32.4 | 100.0 | 86.6* | 4.3 | 73.7* | -11.2 | 6.3*
C=CCN(c1ccccc1)S(=O)(=O)c1cccc(C(=O)NC2CCC(O)CC2)c1 (stereo not given) | -0.6 | -0.3 | 108.0 | 3.1 | 0.0 | x | x | x
Cn1c(NC(=O)CCc2ccccc2)cc(=O)n(C)c1=O | -0.8 | -0.5 | 97.5 | 6.6 | 6.6 | -20.9 | -15.6 | x
O=C(O)CCCCCn1c(O)c(C=C2N=c3ccccc3=N2)sc1=S | 22.3 | 15.0 | 96.0 | 74.3* | -8.7 | 90.5* | -5.4 | 10.1*
CCc1ccc(OCC(=O)NNC(=O)c2ccc(NC(=O)C3CC3)cc2)cc1 | 39.0 | 37.1 | 111.3 | 51.7* | 18.7 | 78.2* | -10.7 | -24.8
O=C(O)c1cccc2[nH]c(C(F)(F)F)nc12 | 0.4 | -1.1 | 118.3 | 2.6 | 0.1 | x | x | x
